Data set [1] is described as follows: Clearance in Sprague-Dawley rat at 2 mg/kg, iv and 5 mg/kg, po. It counts as ADME, organism-based. The note with it: in vivo. In a few lines: (§1)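 Rats received 2 mg/kg iv infusion or 5 mg/kg po, in 50% PEG400/40% PBS/10% ethanol.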
Data set [2] deals with P2Y purinoceptor 12 (Homo sapiens, UniProt Q9H244). In words: Displacement of [33P]ADP from human recombinant P2Y12 receptor expressed in CHO cells. Format: cell-based. The essentials:
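Washed membranes from CHO cells expressing synthetic human P2Y12, incubated 1 h at room temperature with 0.2 nM 33P-MeSADP in 50 mM Tris/100 mM NaCl/1 mM EDTA. Compound was tested as a 7-point 3-fold series in triplicate. Nonspecific binding was defined with 300 nM 2-MeSADP, followed by filtration.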

The nature of data set [3]: Volume of distribution at steady state in Sprague-Dawley rat at 2 mg/kg, iv and 5 mg/kg, po. Format: ADME, organism-based. The note with it: in vivo, read-out: Vdss. The essentials:
as §1

Data set [4] has as its system Platelet. In words: Relative potency, ratio of IC50 for drug to IC50 for AZD-6140 for platelet aggregation in human platelet rich plasma. Format: functional.
Data set [5] is described as follows: Half life in Sprague-Dawley rat at 2 mg/kg, iv and 5 mg/kg, po. The note with it: in vivo. Format: ADME, organism-based. The essentials:
as §1

A short description of data set [6]: Antiplatelet aggregation activity against adenosine diphosphate-induced human platelet rich plasma assessed as inhibition of platelet aggregation by turbidimetric method. It counts as functional. The following applies: Homo sapiens, Platelet, Plasma. The essentials: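 Human PRP, prepared by two-step centrifugation and adjusted to 330 000 platelets/μL with PPP. Compound was preincubated 5 min at 37 °C in 0.5% DMSO, then 20 μM ADP was added. OD626 was read kinetically for 15 min at 37 °C with mixing between reads.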

Sequence of P2Y purinoceptor 12 (Q9H244 whole entry): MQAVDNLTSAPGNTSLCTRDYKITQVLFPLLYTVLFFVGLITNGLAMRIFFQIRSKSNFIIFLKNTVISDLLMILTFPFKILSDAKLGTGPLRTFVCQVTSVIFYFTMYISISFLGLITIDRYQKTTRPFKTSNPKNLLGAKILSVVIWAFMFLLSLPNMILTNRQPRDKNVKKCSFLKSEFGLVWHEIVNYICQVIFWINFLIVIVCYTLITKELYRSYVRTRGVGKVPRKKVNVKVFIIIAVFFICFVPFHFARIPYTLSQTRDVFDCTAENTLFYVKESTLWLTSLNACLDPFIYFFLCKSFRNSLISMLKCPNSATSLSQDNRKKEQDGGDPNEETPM

Take `CCCCCOC(=O)N1CCN(C(=O)[C@H](CCC(=O)O)NC(=O)c2cc(N3CCC(N(C)C)CC3)cc(-c3ccccc3)n2)CC1`: the clearance in data set [1] stood at 81 mL/min/kg. The Ki in data set [2] was 22 nM. For the same compound, the Vd in data set [3] is 2.3 L/kg. Also, the “Ratio IC50” value in data set [4] came out at 2.1. This compound showed a half-life in data set [5] of 18 min. The IC50 in data set [6] was 1800 nM.
For the compound `CCCCCOC(=O)N1CCN(C(=O)[C@H](CCC(=O)O)NC(=O)c2cc(C(=O)N3CCC(N(C)C)CC3)cc(-c3ccccc3)n2)CC1`, the clearance in data set [1] worked out at 37 mL/min/kg. For the same compound, in data set [2], the Ki was found to be 5.4 nM. Besides, the Vd in data set [3] was determined as 0.77 L/kg. For the same compound, the “Ratio IC50” value in data set [4] is on record as 1. In addition, the half-life in data set [5] was 12 min. Also, the IC50 in data set [6] amounted to 580 nM.
As for `CCCCCOC(=O)N1CCN(C(=O)[C@H](CCC(=O)O)NC(=O)c2cc(OC(=O)N(C)CC3CCOCC3)cc(-c3ccccc3)n2)CC1`, the clearance in data set [1] stood at 109 mL/min/kg. Also, the Ki in data set [2] is 45 nM. Also, the Vd in data set [3] amounted to 8.6 L/kg. Also, in data set [4], the “Ratio IC50” value was found to be 0.82. The half-life in data set [5] was 78 min. In addition, the half-inhibitory concentration (IC50) in data set [6] was 470 nM.
On to `CCCCCOC(=O)N1CCN(C(=O)[C@H](CCC(=O)O)NC(=O)c2cc(C(=O)N3CCC(OC)CC3)cc(-c3ccccc3)n2)CC1`, for which the clearance in data set [1] turned out to be 54 mL/min/kg. Besides, the Ki in data set [2] is 3.2 nM. In addition, in data set [3], the Vd came out at 1.2 L/kg. In addition, in data set [4], the “Ratio IC50” value is 0.99. Also, the half-life in data set [5] was 15 min. In addition, the IC50 in data set [6] is 460 nM.
With `CCCCCOC(=O)N1CCN(C(=O)[C@H](CCC(=O)O)NC(=O)c2cc(OC(=O)N3CCOCC3)cc(-c3ccccc3)n2)CC1`, the clearance in data set [1] came out at 220 mL/min/kg. Also, the Ki in data set [2] is 4.8 nM. The Vd in data set [3] came to 31 L/kg. The “Ratio IC50” value in data set [4] is reported as 0.99. This compound also gave a half-life in data set [5] of 96 min. Moreover, in data set [6], the IC50 is 1700 nM.
Turning to `CCCCCOC(=O)N1CCN(C(=O)[C@H](CCC(=O)O)NC(=O)c2cc(N3CCC(CN(C)C)CC3)cc(-c3ccccc3)n2)CC1`, the clearance in data set [1] came out at 92 mL/min/kg. Besides, the Vd in data set [3] was found to be 2.1 L/kg. Besides, the “Ratio IC50” value in data set [4] amounted to 1.3. For the same compound, the half-life in data set [5] is 18 min.
For `CCCCCOC(=O)N1CCN(C(=O)[C@H](CCC(=O)O)NC(=O)c2cc(NCCC)cc(-c3ccccc3)n2)CC1`, the Ki in data set [2] was 12 nM. The “Ratio IC50” value in data set [4] was determined as 14. Besides, the IC50 in data set [6] was determined as 13000 nM.
In the same order, the values of `CCCCCOC(=O)N1CCN(C(=O)[C@H](CCC(=O)O)NC(=O)c2cc(N3CCC(CO)CC3)cc(-c3ccccc3)n2)CC1` are 2.4 nM, 6.3 and 1800 nM.
On to `CCCCCOC(=O)N1CCN(C(=O)[C@H](CCC(=O)O)NC(=O)c2cc(OCC3CCN(S(=O)(=O)CC)CC3)cc(-c3ccccc3)n2)CC1`, for which the Ki in data set [2] came to 7.4 nM. Moreover, the “Ratio IC50” value in data set [4] came out at 1.9. In data set [6], the IC50 amounted to 2800 nM.
In the case of `CCCCCOC(=O)N1CCN(C(=O)[C@H](CCC(=O)O)NC(=O)c2cc(CCCCN(C)C)cc(-c3ccccc3)n2)CC1`, in data set [2], the Ki was 3.3 nM. For the same compound, the “Ratio IC50” value in data set [4] came to 1. For the same compound, in data set [6], the half-maximal inhibitory concentration (IC50) is 1000 nM.
In the same order, the values of `CCCCCOC(=O)N1CCN(C(=O)[C@H](CCC(=O)O)NC(=O)c2cc(N3CCC(N4CCOCC4)CC3)cc(-c3ccccc3)n2)CC1` are 10 nM, 0.95 and 2000 nM.
For `CCCCCOC(=O)N1CCN(C(=O)[C@H](CCC(=O)O)NC(=O)c2cc(C(=O)N(C)C)cc(-c3ccccc3)n2)CC1`, in that order: 2.4 nM, 1 and 1100 nM.
For `CCCCOC(=O)N1CCN(C(=O)[C@H](CCC(=O)O)NC(=O)c2cc(OC(=O)N3CCC(OCC)CC3)cc(-c3ccccc3)n2)CC1`, in that order: 2.1 nM, 1.2 and 1000 nM.

As a reminder, the Ki is the equilibrium dissociation constant of an inhibitor or competing ligand from its target. In general, half-life refers to how long it takes for the measured level to halve. The low end stands for rapid decline, the high end for slow decline. In general, IC50 refers to the concentration that inhibits the measured activity by half.

Source of the values: ChEMBL document CHEMBL1157562, “Piperazinyl glutamate pyridines as potent orally bioavailable P2Y12 antagonists for inhibition of platelet aggregation” (J Med Chem, 2010).
